Source: ChEMBL document CHEMBL1151801, “Synthesis of new indeno[1,2-e]pyrimido[4,5-b][1,4]diazepine-5,11-diones as potential antitumor agents” (2008)
Activity calls are given as the source filed them.

Assays:
[1] = tested on: NCI-H322M; assay: Antitumor activity against human NCI-H322M cells after 48 hrs by SRB assay; assay type: functional
Summary of the method: (§1)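 NCI in vitro human tumor cell line screen. Cells were exposed continuously to compound for 48 h at five concentration levels (100, 10, 1.0, 0.1 and 0.01). Growth was estimated by sulforhodamine B protein staining. GI50 is the concentration giving a 50% reduction in net protein increase relative to control cells over the incubation.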

[2] = tested on: IGROV-1; assay: Antitumor activity against human IGROV1 cells after 48 hrs by SRB assay; assay type: functional; details: IGROV-1, 48 h; summary of the method: as §1
[3] = tested on: HCC 2998; assay: Antitumor activity against human HCC2998 cells after 48 hrs by SRB assay; assay type: functional; details: HCC 2998, 48 h; summary of the method: as §1
[4] = tested on: MCF7; assay: Antitumor activity against human MCF7 cells after 48 hrs by SRB assay; assay type: functional; details: MCF7, 48 h; summary of the method: as §1
[5] = tested on: BT-549; assay: Antitumor activity against human BT549 cells after 48 hrs by SRB assay; assay type: functional; details: BT-549, 48 h; summary of the method: as §1
[6] = tested on: SF-295; assay: Antitumor activity against human SF295 cells after 48 hrs by SRB assay; assay type: functional; details: SF-295, 48 h; summary of the method: as §1
[7] = tested on: NCI-H460; assay: Antitumor activity against human NCI-H460 cells after 48 hrs by SRB assay; assay type: functional; details: NCI-H460, 48 h; summary of the method: as §1
[8] = tested on: T47D; assay: Antitumor activity against human T47D cells after 48 hrs by SRB assay; assay type: functional
Summary of the method: (§2)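 NCI in vitro human tumor cell line screen. Continuous 48 h drug exposure at five concentrations (100, 10, 1.0, 0.1 and 0.01 µM). Cell growth estimated by sulforhodamine B protein staining. GI50 defined as the concentration giving 50% reduction in net protein increase versus control cells over the incubation.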

[9] = tested on: NCI-H226; assay: Antitumor activity against human NCI-H226 cells after 48 hrs by SRB assay; assay type: functional; details: NCI-H226, 48 h; summary of the method: as §1
[10] = tested on: PC-3; assay: Antitumor activity against human PC3 cells after 48 hrs by SRB assay; assay type: functional; details: PC-3, 48 h; summary of the method: as §1
[11] = tested on: MDA-MB-435; assay: Antitumor activity against human MDA-MB-435 cells after 48 hrs by SRB assay; assay type: functional; details: MDA-MB-435, 48 h; summary of the method: as §1
[12] = tested on: SF-539; assay: Antitumor activity against human SF539 cells after 48 hrs by SRB assay; assay type: functional; details: SF-539, 48 h; summary of the method: as §1
[13] = tested on: A498; assay: Antitumor activity against human A498 cells after 48 hrs by SRB assay; assay type: functional; details: A498, 48 h; summary of the method: as §1
[14] = tested on: HCT-116; assay: Antitumor activity against human HCT116 cells after 48 hrs by SRB assay; assay type: functional; details: HCT-116, 48 h; summary of the method: as §1
[15] = tested on: A549; assay: Antitumor activity against human A549 cells after 48 hrs by SRB assay; assay type: functional; details: A549, 48 h; summary of the method: as §1
[16] = tested on: OVCAR-8; assay: Antitumor activity against human OVCAR8 cells after 48 hrs by SRB assay; assay type: functional; details: OVCAR-8, 48 h; summary of the method: as §1
[17] = tested on: CCRF-CEM; assay: Antitumor activity against human CCRF-CEM cells after 48 hrs by SRB assay; assay type: functional; summary of the method: as §1
[18] = tested on: MDA-MB-231; assay: Antitumor activity against human MDA-MB-231 cells after 48 hrs by SRB assay; assay type: functional; details: MDA-MB-231, 48 h; summary of the method: as §1
[19] = tested on: NCI/ADR-RES; assay: Antitumor activity against human NCI/ADR-RES cells after 48 hrs by SRB assay; assay type: functional; summary of the method: as §1
[20] = tested on: OVCAR-4; assay: Antitumor activity against human OVCAR4 cells after 48 hrs by SRB assay; assay type: functional; details: OVCAR-4, 48 h; summary of the method: as §1
[21] = tested on: SR; assay: Antitumor activity against human SR cells after 48 hrs by SRB assay; assay type: functional; summary of the method: as §1
[22] = tested on: DU-145; assay: Antitumor activity against human DU145 cells after 48 hrs by SRB assay; assay type: functional; details: DU-145, 48 h; summary of the method: as §1
[23] = tested on: COLO 205; assay: Antitumor activity against human COLO205 cells after 48 hrs by SRB assay; assay type: functional; details: COLO 205, 48 h; summary of the method: as §1
[24] = tested on: HL-60(TB); assay: Antitumor activity against human HL-60(TB) cells after 48 hrs by SRB assay; assay type: functional; details: HL-60, 48 h; summary of the method: as §1
[25] = Antitumor activity against human Hs 578T cells after 48 hrs by SRB assay; assay type: functional; summary of the method: as §1
[26] = tested on: SW-620; assay: Antitumor activity against human SW620 cells after 48 hrs by SRB assay; assay type: functional; details: SW-620, 48 h; summary of the method: as §2
[27] = tested on: SF-268; assay: Antitumor activity against human SF268 cells after 48 hrs by SRB assay; assay type: functional; details: SF-268, 48 h; summary of the method: as §1
[28] = tested on: SNB-75; assay: Antitumor activity against human SNB75 cells after 48 hrs by SRB assay; assay type: functional; details: SNB-75, 48 h; summary of the method: as §1
[29] = tested on: NCI60; assay: Antitumor activity against human NCI60 cells at 1 uM; assay type: functional, cell-based
[30] = tested on: HT-29; assay: Antitumor activity against human HT-29 cells after 48 hrs by SRB assay; assay type: functional; details: HT-29, 48 h; summary of the method: as §1
[31] = tested on: MOLT-4; assay: Antitumor activity against human MOLT4 cells after 48 hrs by SRB assay; assay type: functional; details: MOLT-4, 48 h; summary of the method: as §1
[32] = tested on: NCI-H522; assay: Antitumor activity against human NCI-H522 cells after 48 hrs by SRB assay; assay type: functional; details: NCI-H522, 48 h; summary of the method: as §1
[33] = tested on: 786-0; assay: Antitumor activity against human 786-0 cells after 48 hrs by SRB assay; assay type: functional; details: 786-0, 48 h; summary of the method: as §1
[34] = tested on: ACHN; assay: Antitumor activity against human ACHN cells after 48 hrs by SRB assay; assay type: functional; summary of the method: as §1
[35] = tested on: K562; assay: Antitumor activity against human K562 cells after 48 hrs by SRB assay; assay type: functional; details: K562, 48 h; summary of the method: as §1
[36] = tested on: SK-OV-3; assay: Antitumor activity against human SKOV3 cells after 48 hrs by SRB assay; assay type: functional; details: SK-OV-3, 48 h; summary of the method: as §1
[37] = tested on: UO-31; assay: Antitumor activity against human UO31 cells after 48 hrs by SRB assay; assay type: functional; details: UO-31, 48 h; summary of the method: as §2
[38] = tested on: U-251; assay: Antitumor activity against human U251 cells after 48 hrs by SRB assay; assay type: functional; details: U-251, 48 h; summary of the method: as §2
[39] = read-out: LC50 (the source's name)

## CSc1nc2c(c(=O)[nH]1)NC1=C(C(=O)c3ccccc31)C(c1ccc(F)cc1)N2 (stereo not given)
[1]
  GI50: 13.9 µM
[1]; [39]
  CC50: > 100 µM
[2]
  GI50: 11.3 µM
[2]; [39]
  CC50: > 100 µM
[3]
  GI50: 12.2 µM
[3]; [39]
  CC50: 76.1 µM
[4]
  GI50: 5.18 µM
  LC50 (concentration causing 50% net cell kill): > 100 µM
[5]
  GI50: 8.5 µM
[5]; [39]
  CC50: > 100 µM
[6]
  GI50: 3.67 µM
[6]; [39]
  CC50: > 100 µM
[7]
  GI50: 5.1 µM
[7]; [39]
  CC50: > 100 µM
[8]
  GI50: 14.2 µM
[8]; [39]
  CC50: > 100 µM
[9]
  GI50: 15.3 µM
  LC50: > 100 µM
[10]
  GI50: 7.72 µM
[10]; [39]
  CC50: > 100 µM
[11]
  GI50: 1.65 µM
  LC50: > 100 µM
[12]
  GI50: 8.9 µM
  LC50 (concentration killing 50% of cells): 92 µM
[13]
  GI50: 4.88 µM
  LC50: 57.7 µM
[14]
  GI50: 7.23 µM
  LC50 (50% lethal concentration): 44.7 µM
[15]
  GI50: 12.6 µM
[15]; [39]
  CC50: > 100 µM
[16]
  GI50: 13.1 µM
  LC50 (concentration causing 50% net cell kill): 95.2 µM
[17]
  GI50: 8.16 µM
[17]; [39]
  CC50: > 100 µM
[18]
  GI50: 12.6 µM
  LC50 (lethal concentration, 50% net cell kill): > 100 µM
[19]
  GI50: 6.42 µM
  LC50: > 100 µM
[20]
  GI50: 15.4 µM
[20]; [39]
  CC50: > 100 µM
[21]
  GI50: 6.31 µM
  LC50 (concentration killing 50% of cells): > 100 µM
[22]
  GI50: 16.2 µM
[22]; [39]
  CC50: > 100 µM
[23]
  GI50: 13 µM
[23]; [39]
  CC50: > 100 µM
[24]
  GI50: 6.54 µM
  LC50: > 100 µM
[25]
  GI50: 5.85 µM
[25]; [39]
  CC50: > 100 µM
[26]
  GI50: 4.48 µM
  LC50: > 100 µM
[27]
  GI50: 12.7 µM
[27]; [39]
  CC50: > 100 µM
[28]
  GI50: 1.46 µM
  LC50: > 100 µM
[29]
  Activity: Active
[30]
  GI50: 3.36 µM
  LC50: 35.1 µM
[31]
  GI50: 19.5 µM
  LC50: > 100 µM
[32]
  GI50: 3.17 µM
[32]; [39]
  CC50: > 100 µM
[33]
  GI50: 12.4 µM
[33]; [39]
  CC50: 60.4 µM
[34]
  GI50: 11.6 µM
[34]; [39]
  CC50: > 100 µM
[35]
  GI50: 4.05 µM
  LC50: > 100 µM
[36]
  GI50: 14.1 µM
  LC50 (concentration killing 50% of cells): > 100 µM
[37]
  GI50: 16.3 µM
[37]; [39]
  CC50: > 100 µM
[38]
  GI50: 5.43 µM
[38]; [39]
  CC50: 48.6 µM
